Calls of active or inactive are those of the source. The rule behind the calls is not given here.

Series [1] relates to Vero. As to the kind of experiment: Cytotoxicity against African green monkey Vero cells assessed as decrease in cell viability at 20 to 70 uM after 2 days by MTT assay. In kind it is cell-based. The following applies: chlorocebus sabaeus, 48 h. In general terms: Formazan colour is commonly taken as a measure of viable cells.
Series [2] has as its system Porcine epidemic diarrhea virus. Put plainly: Antiviral activity against Porcine epidemic diarrhea virus infected in African green monkey Vero cells assessed as inhibition of virus-induced cytopathic effect at 40 uM after 3 days. In kind it is functional. Put shortly:
(§1)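 Vero cells were inoculated with PEDV for 2 h, then treated with compound and incubated 3 days, with CPE inhibition as read-out. Screening was at 40 or 50 μM for non-cytotoxic compounds and at 20 μM for cytotoxic ones; the dose-response covered 20–90 μM. Azauridin was the positive control; mean ± SD, n = 3, versus virus-injected control.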
On the technique in general: Protection from cytopathic effect is a common read-out in antiviral testing.

Series [3] has as its system Vero. Put plainly: Cytotoxicity against African green monkey Vero cells assessed as decrease in cell viability at 80 uM after 2 days by MTT assay. In kind it is cell-based. The following applies: chlorocebus sabaeus, 48 h.
Series [4] relates to Porcine epidemic diarrhea virus. As to the kind of experiment: Antiviral activity against Porcine epidemic diarrhea virus infected in African green monkey Vero cells assessed as inhibition of virus-induced cytopathic effect at 20 uM after 3 days. In kind it is functional. The method, boiled down: as §1
Series [5] relates to Vero. Put plainly: Cytotoxicity against African green monkey Vero cells assessed as decrease in cell viability at 20 to 80 uM after 2 days by MTT assay. In kind it is cell-based. The conditions noted are these: chlorocebus sabaeus, 48 h.
Series [6] deals with Vero. As to the kind of experiment: Cytotoxicity against African green monkey Vero cells assessed as decrease in cell viability at 90 uM after 2 days by MTT assay. The following applies: chlorocebus sabaeus, 48 h. The format is cell-based.
The test system of series [7] is Vero. As to the kind of experiment: Cytotoxicity against African green monkey Vero cells assessed as decrease in cell viability at 70 uM after 2 days by MTT assay. The following applies: chlorocebus sabaeus, 48 h. In kind it is cell-based.
In series [8] the test system is Porcine epidemic diarrhea virus. As to the kind of experiment: Antiviral activity against Porcine epidemic diarrhea virus infected in African green monkey Vero cells assessed as inhibition of virus-induced cytopathic effect at 20 to 90 uM after 3 days. In kind it is functional. The method, boiled down:
as §1

Series [9] has the same test system. As to the kind of experiment: Antiviral activity against Porcine epidemic diarrhea virus infected in African green monkey Vero cells assessed as decrease in nucleocapsid expression levels at 45 uM after 24 hrs by Western blot analysis. In kind it is functional. Put shortly:
(§2)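 Vero cells inoculated with PEDV, then incubated with or without compound (40 or 45 μM, or 10, 20, 40, 80 μM) for 24 h. Cells lysed and probed by Western blot with anti-nucleocapsid and anti-spike antibodies. Azauridin was the positive control. Values are relative to virus-infected control, mean ± SD (n = 3).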
(In general: Immunoblotting shows a protein as a band on a membrane.)

The test system is the same in series [10]. As to the kind of experiment: Antiviral activity against Porcine epidemic diarrhea virus infected in African green monkey Vero cells assessed as decrease in spike protein expression levels at 45 uM after 24 hrs by Western blot analysis. The format is functional. The method, boiled down: (§3)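 PEDV-infected Vero cells were incubated with or without compound for 24 h; single-compound tests were at 40 or 45 μM, and a dose series at 80, 40, 20 and 10 μM. Cells were lysed and blotted with nucleocapsid and spike antibodies. Azauridin was the positive control; mean ± SD, n = 3, versus virus-injected control.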

The test system is the same in series [11]. As to the kind of experiment: Antiviral activity against Porcine epidemic diarrhea virus infected in African green monkey Vero cells assessed as inhibition of virus-induced cytopathic effect after 3 days. In kind it is functional. The method, boiled down: as §1
For series [12] the test system is unchanged. As to the kind of experiment: Antiviral activity against Porcine epidemic diarrhea virus infected in African green monkey Vero cells assessed as decrease in nucleocapsid synthesis at 20 to 80 uM after 24 hrs by DAPI staining-based fluorescence microscopy. In kind it is functional. The method, boiled down:
(§4)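 PEDV-infected Vero cells co-incubated with compound at 20, 40 or 80 μM for 24 h, with azauridin 20 μM as positive control. Cells fixed, permeabilized and stained with monoclonal antibody to nucleocapsid or spike. Antigen-expressing cells were scored by immunofluorescence and compared with uninfected and virus-infected controls.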

Series [13] shares this test system. As to the kind of experiment: Antiviral activity against Porcine epidemic diarrhea virus infected in African green monkey Vero cells assessed as decrease in nucleocapsid expression levels after 24 hrs by Western blot analysis. The format is functional. Put shortly:
as §2

Series [14] shares this test system. As to the kind of experiment: Antiviral activity against Porcine epidemic diarrhea virus infected in African green monkey Vero cells assessed as decrease in spike protein synthesis levels after 24 hrs by DAPI staining-based fluorescence microscopy. The format is functional. The method, boiled down:
(§5)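 Virus-injected Vero cells were incubated 24 h with compound at 80, 40 or 20 μM, or with azauridin (20 μM) as positive control. Cells were then fixed, permeabilized and stained with monoclonal antibody against spike (or nucleocapsid) protein for immunofluorescence, alongside noninjected cells.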

Series [15] shares this test system. As to the kind of experiment: Antiviral activity against Porcine epidemic diarrhea virus infected in African green monkey Vero cells assessed as decrease in nucleocapsid expression levels at 40 uM after 24 hrs by Western blot analysis. The format is functional. Put shortly:
as §2

Series [16] has the same test system. As to the kind of experiment: Antiviral activity against Porcine epidemic diarrhea virus infected in African green monkey Vero cells assessed as decrease in spike protein expression levels after 24 hrs by Western blot analysis. The format is functional. Put shortly:
as §3

The test system is the same in series [17]. As to the kind of experiment: Antiviral activity against Porcine epidemic diarrhea virus infected in African green monkey Vero cells assessed as decrease in nucleocapsid synthesis after 24 hrs by DAPI staining-based fluorescence microscopy. In kind it is functional. Put shortly:
as §4

Series [18] shares this test system. As to the kind of experiment: Antiviral activity against Porcine epidemic diarrhea virus infected in African green monkey Vero cells assessed as inhibition of virus-induced cytopathic effect at 20 to 80 uM after 3 days. The format is functional.
Series [19] has the same test system. As to the kind of experiment: Antiviral activity against Porcine epidemic diarrhea virus infected in African green monkey Vero cells assessed as decrease in nucleocapsid expression levels at 10 to 80 uM after 24 hrs by Western blot analysis. In kind it is functional. The method, boiled down:
as §2

For series [20] the test system is unchanged. As to the kind of experiment: Antiviral activity against Porcine epidemic diarrhea virus infected in African green monkey Vero cells assessed as decrease in spike expression levels at 40 uM after 24 hrs by Western blot analysis. In kind it is functional. The method, boiled down:
as §3

For series [21] the test system is unchanged. Put plainly: Antiviral activity against Porcine epidemic diarrhea virus infected in African green monkey Vero cells assessed as decrease in spike protein synthesis at 20 to 80 uM after 24 hrs by DAPI staining-based fluorescence microscopy. The format is functional. The method, boiled down: as §5
Series [22] shares this test system. As to the kind of experiment: Antiviral activity against Porcine epidemic diarrhea virus infected in African green monkey Vero cells assessed as decrease in spike protein expression levels at 10 to 80 uM after 24 hrs by Western blot analysis. In kind it is functional. Put shortly:
as §3

Take `CC(=O)O[C@H]1CC(C)=C2C(=O)C=C(C)[C@@H]2[C@H]2OC(=O)[C@@H](C)[C@@H]21`: the Activity entry in the series with Vero [1] is reported as “Toxic”.
For `C[C@@H]1CCC(=O)[C@@H]2CC[C@@H](C(C)(C)O)C[C@@]12C`, the result in series [2] was Active. The Activity entry in the series with Vero [3] is given as “Non-Toxic”.
As for `C=C(C)[C@@H]1CC/C(C)=C\C[C@@H](O)C(=C)[C@@H](O)C1`, the outcome in series [2] was Active. In the series with Vero [3], the Activity result is “Non-Toxic”.
As for `CC(=O)O[C@@H]1C=C(C)[C@@]2(O)CC=C(C)[C@H]2[C@@H]2OC(=O)[C@H](C)[C@H]21`, the Activity result with Vero [1] is “Toxic”.
For the compound `C=C1CC[C@@H](O)[C@]2(C)CC[C@@H](C(C)C)[C@H](O)[C@@H]12`, in series [2], the outcome was Active. The Activity entry in the series on Vero [3] is reported as “Non-Toxic”.
With `C=C1C(=O)O[C@@H]2[C@H]3C(C)=CC(=O)C3=C(C)C[C@H](O)[C@@H]12`, the outcome in series [4] was Active. In addition, the Activity result in the series on Vero [5] was “Toxic”.
With `CC(=O)CC[C@@H]1[C@H]2CCC(=O)[C@@H](C(C)C)[C@@H]12`, in the series with Vero [6], the Activity entry is recorded as “Non-Toxic”.
Consider `CC(C)(O)[C@@H]1CC[C@@]2(C)CCC[C@@]3(CO)O[C@@]23[C@@H]1O`, for which the Activity entry in the series on Vero [7] is on record as “Non-Toxic”. For the same compound, the result in [2] was Active.
In the case of `C=C(C)[C@@H]1CC[C@@]2(C)[C@H](O)C[C@@H](O)C(=C)[C@@H]2C1`, the result in series [2] was Active. The Activity result with Vero [3] is listed as “Non-Toxic”.
In the case of `C=C(C)[C@@H]1CC[C@]2(C)C(=C(C)C(=O)C[C@H]2O)C1` [LIGUCYPERONOL], in the series on Vero [6], the Activity entry is “Non-Toxic”. For the same compound, in series [2], the outcome was Active.
For the compound `C=C1CCC[C@]2(C)CC[C@@H](C(C)(C)O)[C@@H](O)[C@@]12O`, the result in series [2] was Active. Besides, the Activity result with Vero [3] is “Non-Toxic”.
Consider `CC(C)(O)[C@@H]1C=C2C(CO)=CCC[C@@]2(C)CC1`, for which the Activity result with Vero [5] was “Toxic”.
Regarding `CC(C)(O)[C@@H]1CC[C@@]2(C)CCC[C@]3(CO3)[C@]2(O)[C@@H]1O`, in the series on Vero [7], the Activity entry was “Non-Toxic”. The result in series [2] was Active.
In the case of `C=C1CC[C@@H](O)[C@]2(C)C[C@@H]3[C@@H](C(C)C)[C@@H]3[C@@H]12`, the result in [8], in series [9] and in [10] was Active. The Activity result was “Non-Toxic” with Vero [6] and “Dose-dependent effect” in series [11].
`C=C(C)[C@H]1CCC(=C)[C@@]2(O)C[C@H](O)C(=C)[C@@H](C1)O2`: the Activity entry with Vero [5] was “Toxic”.
Take `C=C1CC[C@@H]2[C@H]([C@H]3[C@H]1CC[C@]3(C)O)C2(C)C` [SPATHULENOL]: the Activity entry with Vero [6] is “Non-Toxic”.
On to `C=C1CCC[C@@]2(C)CC[C@@H](C(C)(C)O)[C@@H](O)[C@@]12O`, for which the result in series [12], in series [15], in [18], in series [19], in [20] and in [21] was Active. For the same compound, the result in [22] was Active. Besides, the Activity entry is “Dose-dependent effect” in series [13]; “Dose-dependent effect” in series [14]; “Dose-dependent effect” in series [16]; “Dose-dependent effect” in series [17]; “Non-Toxic” in the series on Vero [3]; “Dose-dependent effect” in series [11].
In the case of `C=C1/C=C/[C@H](C(C)C)CCC(=C)[C@H](O)CC1`, the result in series [8], in series [9] and in series [10] was Active. For the same compound, the results for the Activity result (with Vero [6]; in series [11]) were “Non-Toxic” and “Dose-dependent effect”, respectively.

The values above are taken from ChEMBL document CHEMBL4052602, “Sesquiterpenoids with Various Carbocyclic Skeletons from the Flowers of Chrysanthemum indicum” (J Nat Prod, 2017).
